PMC6018888 (Drug Design, Development and Therapy, 2018)

Assays:
Type in all cases: in vivo, human
serum urate (sUA) = assay: Pharmacodynamics: serum urate; conditions: for mean reduction of serum urate after 24 hours: multiple verinurad 10 mg doses
In short: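 Healthy males (screening sUA >4.5 mg/dL) took oral modified-release 2.5 mg tablets or placebo (6:2 per panel) once daily for 7 days (days 6–12), after a moderate-fat breakfast. Japanese panels received 2.5–15 mg and non-Asian subjects 10 mg. Serum sampled predose days 1, 6 and 8–12, then to 72 h (day 12). Maximum percent change from baseline and its timing were read directly from concentration–time data.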

[1] = Verinurad urinary pharmacokinetics; conditions: for CLR0–24 / fe0–24: Japanese subjects, geometric mean (95% CI)
[2] = Verinurad plasma pharmacokinetics, Phase I single and multiple dose study; conditions: for GMR AUC0–24 (day 6/day 1) / GMR AUC0–∞ (day 6/day 1) / GMR Cmax (day 6/day 1): fed (day 6) vs fasted (day 1); for Tmax: median (range); for AUC(0-t): AUC0–24, Japanese subjects; for half-life: t1/2, Japanese subjects
In short: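 Oral modified-release tablets were given once as a single dose on day 1 (fasted overnight ≥10 h) and day 6 (after a moderate-fat breakfast), then daily fed through day 12. Serial plasma was sampled to 72 h on days 1 and 12, to 24 h on day 6, and predose on days 8–11. Samples were stored at −70°C. Cmax and AUC0–24 came from noncompartmental analysis, with comparisons as geometric mean ratios.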

[3] = system: healthy Japanese and non-Asian adult male subjects; assay: Safety and tolerability assessment; conditions: for incidence of TEAEs: 10 mg dose level
In short: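 Adverse events were assessed daily in all dosed subjects, graded by Rheumatology Common Toxicity Criteria v2.0, with relatedness judged by the investigator. Clinical laboratory samples were taken at screening, admission, days 2, 5, 7 and 13, and at follow-up. Supine vital signs and oral temperature were measured at set times. Physical examination and 12-lead ECG were done at screening and follow-up.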

[4] = Japanese subjects, 2.5 mg multiple once-daily doses, fed
[5] = Japanese subjects, 5 mg multiple once-daily doses, fed
[6] = Japanese subjects, 10 mg multiple once-daily doses, fed
[7] = Japanese subjects, 15 mg multiple once-daily doses, fed
[8] = non-Asian subjects, 10 mg multiple once-daily dosing, fed
[9] = 2.5 mg single dose, fasted, day 1
[10] = 5 mg once daily multiple doses, fed, day 12
[11] = 5 mg single dose, fasted, day 1
[12] = 10 mg once daily multiple doses, fed, day 12
[13] = 10 mg single dose, fasted, day 1
[14] = 15 mg once daily multiple doses, fed, day 12
[15] = 15 mg single dose, fasted, day 1
[16] = Japanese subjects, 2.5 mg single dose
[17] = Japanese subjects, 5 mg single dose
[18] = Japanese subjects, 10 mg single dose
[19] = Japanese subjects, 15 mg single dose
[20] = Japanese subjects, across the dose groups 2.5–15 mg, fed vs fasted
[21] = male, human, plasma, oral, 5 mg, 5 mg once daily multiple doses, fed, day 12, geometric mean (95% CI)
[22] = male, human, plasma, oral, 10 mg, 10 mg once daily multiple doses, fed, day 12, geometric mean (95% CI)
[23] = male, human, plasma, oral, 15 mg, 15 mg once daily multiple doses, fed, day 12, geometric mean (95% CI)
[24] = multiple verinurad 10 mg doses, fed
[25] = Japanese subjects, pooled verinurad (n=24)
[26] = Non-Asian subjects, pooled verinurad (n=6)

What does the source list for `CC(C)(Sc1ccncc1-c1ccc(C#N)c2ccccc12)C(=O)O` [verinurad]?
time of maximum reduction in sUA (serum urate (sUA); Japanese and non-Asian subjects, multiple once-daily doses, fed): ≤ 12 hours postdose; sUA least square mean maximum percent change from baseline at 12 hours (serum urate (sUA); [4]): −31%; sUA percent change from baseline at 24 hours (serum urate (sUA); [4]): −16%; sUA least square mean maximum percent change from baseline at 12 hours (serum urate (sUA); [5]): −50%; sUA percent change from baseline at 24 hours (serum urate (sUA); [5]): −31%; sUA least square mean maximum percent change from baseline at 12 hours (serum urate (sUA); [6]): −62%; sUA percent change from baseline at 24 hours (serum urate (sUA); [6]): −46%; sUA concentration at maximum reduction (serum urate (sUA); [7]): < 2 mg/dL; sUA least square mean maximum percent change from baseline at 12 hours (serum urate (sUA); [7]): −74%; sUA percent change from baseline at 24 hours (serum urate (sUA); [7]): −55%; mean reduction of serum urate after 24 hours (serum urate (sUA); Japanese subjects): 46%; sUA maximum percent change from baseline (serum urate (sUA); [8]): −58%; sUA percent change from baseline at 24 hours postdose (serum urate (sUA); [8]): −44%; mean reduction of serum urate after 24 hours (serum urate (sUA); non-Asian subjects): 44%; CLR0–24 [1, 9]: 16.1 (9.41–27.6) mL/min; fe0–24 [1, 9]: 0.896 (0.620–1.29) %; CLR0–24 ([1]; 2.5 mg single dose, fed, day 6): 15.7 (9.54–25.8) mL/min; fe0–24 ([1]; 2.5 mg single dose, fed, day 6): 1.27 (0.659–2.47) %; CLR0–24 [1, 10]: 17.0 (11.8–24.5) mL/min; fe0–24 [1, 10]: 1.65 (0.959–2.84) %; CLR0–24 [1, 11]: 16.4 (11.3–23.7) mL/min; fe0–24 [1, 11]: 0.640 (0.279–1.47) %; CLR0–24 ([1]; 5 mg single dose, fed, day 6): 15.1 (11.8–19.3) mL/min; fe0–24 ([1]; 5 mg single dose, fed, day 6): 1.09 (0.730–1.64) %; CLR0–24 [1, 12]: 17.0 (9.43–25.4) mL/min; fe0–24 [1, 12]: 1.77 (1.38–2.25) %; CLR0–24 [1, 13]: 13.1 (10.1–16.9) mL/min; fe0–24 [1, 13]: 0.733 (0.558–0.964) %; fe0–24 ([1]; 10 mg single dose, fed, day 6): 1.63 (1.24–2.16) %; CLR0–24 [1, 14]: 16.0 (8.22–31.3) mL/min; fe0–24 [1, 14]: 1.83 (1.23–2.73) %; CLR0–24 [1, 15]: 9.30 (5.46–15.9) mL/min; fe0–24 [1, 15]: 0.788 (0.424–1.45) %; CLR0–24 ([1]; 15 mg single dose, fed, day 6): 12.0 (6.06–23.7) mL/min; fe0–24 ([1]; 15 mg single dose, fed, day 6): 1.14 (0.907–1.45) %; renal clearance GMR, Japanese vs non-Asian ([1]; multiple dosing, 90% CI 79.7–126): 100%; fraction of drug excreted in urine GMR, Japanese vs non-Asian ([1]; multiple dosing, 90% CI 98.7–153): 123%; renal clearance GMR, Japanese vs non-Asian ([1]; single dose, fasted, 90% CI 53.7–91.4): 70.0%; fraction of drug excreted in urine GMR, Japanese vs non-Asian ([1]; single dose, fasted, 90% CI 70.9–124): 93.7%; renal clearance GMR, Japanese vs non-Asian ([1]; single dose, fed, 90% CI 65.0–101): 80.9%; fraction of drug excreted in urine GMR, Japanese vs non-Asian ([1]; single dose, fed, 90% CI 107–191): 143%; AUC0–24 GMR, % (95% CI), Japanese/non-Asian ([2]; 10 mg multiple dose, fed): 123 (93.0–162) %; AUC0–24 GMR, % (95% CI), Japanese/non-Asian, bodyweight normalized to 70 kg ([2]; 10 mg multiple dose, fed): 96.9 (77.4–121) %; Cmax GMR, % (95% CI), Japanese/non-Asian ([2]; 10 mg multiple dose, fed): 138 (112–171) %; Cmax GMR, % (95% CI), Japanese/non-Asian, bodyweight normalized to 70 kg ([2]; 10 mg multiple dose, fed): 109 (94.4–126) %; AUC0–24 GMR, % (95% CI), Japanese/non-Asian ([2]; 10 mg single dose, fasted): 134 (111–161) %; AUC0–24 GMR, % (95% CI), Japanese/non-Asian, bodyweight normalized to 70 kg ([2]; 10 mg single dose, fasted): 106 (84.5–132) %; Cmax GMR, % (95% CI), Japanese/non-Asian ([2]; 10 mg single dose, fasted): 199 (167–237) %; Cmax GMR, % (95% CI), Japanese/non-Asian, bodyweight normalized to 70 kg ([2]; 10 mg single dose, fasted): 157 (132–187) %; AUC0–24 GMR, % (95% CI), Japanese/non-Asian ([2]; 10 mg single dose, fed): 176 (137–227) %; AUC0–24 GMR, % (95% CI), Japanese/non-Asian, bodyweight normalized to 70 kg ([2]; 10 mg single dose, fed): 139 (114–170) %; Cmax GMR, % (95% CI), Japanese/non-Asian ([2]; 10 mg single dose, fed): 142 (107–189) %; Cmax GMR, % (95% CI), Japanese/non-Asian, bodyweight normalized to 70 kg ([2]; 10 mg single dose, fed): 112 (88.5–143) %; GMR AUC0–24 (day 6/day 1) [2, 16]: 146 (101–211) %; GMR AUC0–∞ (day 6/day 1) [2, 16]: 131 (82.9–208) %; GMR Cmax (day 6/day 1) [2, 16]: 116 (105–128) %; Rac, accumulation ratio (day 12/day 6), AUC0–24 ([2]; Japanese subjects, 2.5 mg, fed): 1.06 (0.672–1.68); Tmax ([2]; Japanese subjects, 5 mg once daily multiple doses, fed, day 12): 4.00 (2.00–10.0) h; GMR AUC0–24 (day 6/day 1) [2, 17]: 185 (121–283) %; GMR AUC0–∞ (day 6/day 1) [2, 17]: 173 (108–278) %; GMR Cmax (day 6/day 1) [2, 17]: 126 (89.1–179) %; Rac, accumulation ratio (day 12/day 6), Cmax ([2]; Japanese subjects, 5 mg, fed): 1.24 (1.01–1.53); AUC0–24 ([2]; Japanese subjects, 10 mg single dose, fasted, day 1, geometric mean (95% CI)): 93.4 (74.2–118) ng·h/mL; GMR AUC0–24 (day 6/day 1) [2, 18]: 209 (172–253) %; GMR AUC0–∞ (day 6/day 1) [2, 18]: 197 (181–215) %; GMR Cmax (day 6/day 1) [2, 18]: 99.7 (85.1–117) %; Rac, accumulation ratio (day 12/day 6), AUC0–24 ([2]; Japanese subjects, 10 mg, fed): 0.886 (0.679–1.16); Rac, accumulation ratio (day 12/day 6), Cmax ([2]; Japanese subjects, 10 mg, fed): 1.14 (0.774–1.64); AUC0–24 ([2]; Japanese subjects, 15 mg single dose, fed, day 6, geometric mean (95% CI)): 239 (137–416) ng·h/mL; GMR AUC0–24 (day 6/day 1) [2, 19]: 107 (89.1–128) %; GMR AUC0–∞ (day 6/day 1) [2, 19]: 100 (83.1–120) %; GMR Cmax (day 6/day 1) [2, 19]: 112 (90.6–139) %; Rac, accumulation ratio (day 12/day 6), AUC0–24 ([2]; Japanese subjects, 15 mg, fed): 1.20 (0.979–1.46); Rac, accumulation ratio (day 12/day 6), Cmax ([2]; Japanese subjects, 15 mg, fed): 1.09 (0.823–1.44); effect of moderate-fat meal on plasma AUC0–∞ (increase) [2, 20]: 0%–97%; effect of moderate-fat meal on plasma Cmax (increase) [2, 20]: 0%–26%; AUC0–24 ([2]; Japanese, 10 mg single dose, fasted, geometric least square mean): 93.4 ng·h/mL; Cmax ([2]; Non-Asian, 10 mg single dose, fed, geometric least square mean): 15.4 ng/mL; AUC(0-t) [2, 21]: 80.9 ng·h/mL; Cmax ([2]; male, human, plasma, oral, 5 mg, Cmax, Japanese subjects, 5 mg once daily multiple doses, fed, day 12, geometric mean (95% CI)): 11.5 ng/mL; half-life [2, 21]: 7.85 h; AUC(0-t) [2, 22]: 173 ng·h/mL; Cmax ([2]; male, human, plasma, oral, 10 mg, Cmax, Japanese subjects, 10 mg once daily multiple doses, fed, day 12, geometric mean (95% CI)): 24.9 ng/mL; Tmax ([2]; male, human, plasma, oral, 10 mg, Tmax, Japanese subjects, 10 mg once daily multiple doses, fed, day 12): 4.5 h; half-life [2, 22]: 6.93 h; AUC(0-t) [2, 23]: 286 ng·h/mL; Cmax ([2]; male, human, plasma, oral, 15 mg, Cmax, Japanese subjects, 15 mg once daily multiple doses, fed, day 12, geometric mean (95% CI)): 41.5 ng/mL; half-life [2, 23]: 9.79 h; AUC higher in Japanese vs non-Asian subjects [2, 24]: 23%; Cmax higher in Japanese vs non-Asian subjects [2, 24]: 38%; AE possibly related to study drug, severe severity/life-threatening [3, 25]: 0 n (%) [events]; Any AE, severe severity/life-threatening [3, 25]: 0 n (%) [events]; SAEs [3, 25]: 0 n (%) [events]; incidence of TEAEs ([3]; Japanese subjects): 2 n; AE possibly related to study drug, moderate severity [3, 26]: 0 n (%) [events]; AE possibly related to study drug, severe severity/life-threatening [3, 26]: 0 n (%) [events]; Any AE, severe severity/life-threatening [3, 26]: 0 n (%) [events]; SAEs [3, 26]: 0 n (%) [events]; Subjects withdrawn due to AEs [3, 26]: 0 n (%) [events]; serum chemistry, hematology, coagulation, urinalysis parameters ([3]; all subjects): No safety concerns were identified; vital signs, 12-lead electrocardiograms, physical examinations ([3]; all subjects): No clinically significant findings; deaths, serious AEs, significant AEs of interest ([3]; all subjects, during the study): No deaths, other serious AEs, or other significant AEs of interest were reported; tolerability ([3]; healthy male Japanese and non-Asian subjects, single and multiple once-daily doses 2.5 to 15 mg): well tolerated; incidence of TEAEs ([3]; non-Asian subjects): 2 n; serum creatinine elevation ([3]; one subject, 3 days after a single 2.5 mg dose, resolved by day 14): 1.5 × baseline; TEAE of moderate severity ([3]; one subject, day 13 following daily dosing with 10 mg, unlikely to be related): moderately severe muscle strain
